Test results published in ChEMBL document CHEMBL3808379, “Isouronium and N-hydroxyguanidinium derivatives as Cell growth inhibitors: A comparative study” (Eur J Med Chem, 2016).

Tests used:
[1] = Cell cycle arrest in human Kelly cells assessed as accumulation at polyploid Gn phase at 25 uM after 48 hrs by propidium iodide staining-based flow cytometric analysis (reference value: 8.97 +/- 1.27%); type: functional
[2] = Cell cycle arrest in human Kelly cells assessed as accumulation at polyploid Gn phase at 25 uM after 72 hrs by propidium iodide staining-based flow cytometric analysis (reference value: 13.07 +/- 0.25%); type: functional
[3] = Cell cycle arrest in human Kelly cells assessed as accumulation at pre-G1 phase at 50 uM after 24 hrs by propidium iodide staining-based flow cytometric analysis (reference value: 6.12 +/- 0.95%); type: functional
[4] = Cell cycle arrest in human Kelly cells assessed as accumulation at pre-G1 phase at 50 uM after 48 hrs by propidium iodide staining-based flow cytometric analysis (reference value: 5.88 +/- 1.13%); type: functional
[5] = Cell cycle arrest in human Kelly cells assessed as accumulation at pre-G1 phase at 50 uM after 72 hrs by propidium iodide staining-based flow cytometric analysis (reference value: 10.21 +/- 2.85%); type: functional
[6] = Cell cycle arrest in human Kelly cells assessed as accumulation at G0/G1 phase at 50 uM after 24 hrs by propidium iodide staining-based flow cytometric analysis (reference value: 52.37 +/- 1.44%); type: functional
[7] = Cell cycle arrest in human Kelly cells assessed as accumulation at G0/G1 phase at 50 uM after 48 hrs by propidium iodide staining-based flow cytometric analysis (reference value: 52.54 +/- 2.32%); type: functional
[8] = Cell cycle arrest in human Kelly cells assessed as accumulation at G0/G1 phase at 50 uM after 72 hrs by propidium iodide staining-based flow cytometric analysis (reference value: 46.82 +/- 1.46%); type: functional
[9] = Cell cycle arrest in human Kelly cells assessed as accumulation at S phase at 50 uM after 24 hrs by propidium iodide staining-based flow cytometric analysis (reference value: 18.67 +/- 1.9%); type: functional
[10] = Cell cycle arrest in human Kelly cells assessed as accumulation at S phase at 50 uM after 48 hrs by propidium iodide staining-based flow cytometric analysis (reference value: 19.05 +/- 2.11%); type: functional
[11] = Cell cycle arrest in human Kelly cells assessed as accumulation at S phase at 50 uM after 72 hrs by propidium iodide staining-based flow cytometric analysis (reference value: 16.29 +/- 0.81%); type: functional
[12] = Cell cycle arrest in human Kelly cells assessed as accumulation at G2/M phase at 50 uM after 24 hrs by propidium iodide staining-based flow cytometric analysis (reference value: 13.12 +/- 0.93%); type: functional
[13] = Cell cycle arrest in human Kelly cells assessed as accumulation at G2/M phase at 50 uM after 48 hrs by propidium iodide staining-based flow cytometric analysis (reference value: 13.68 +/- 0.74%); type: functional
[14] = Cell cycle arrest in human Kelly cells assessed as accumulation at G2/M phase at 50 uM after 72 hrs by propidium iodide staining-based flow cytometric analysis (reference value: 13.84 +/- 0.76%); type: functional
[15] = Cell cycle arrest in human Kelly cells assessed as accumulation at polyploid Gn phase at 50 uM after 24 hrs by propidium iodide staining-based flow cytometric analysis (reference value: 9.85 +/- 1.54%); type: functional
[16] = Cell cycle arrest in human Kelly cells assessed as accumulation at polyploid Gn phase at 50 uM after 48 hrs by propidium iodide staining-based flow cytometric analysis (reference value: 8.97 +/- 1.27%); type: functional
[17] = Cell cycle arrest in human Kelly cells assessed as accumulation at polyploid Gn phase at 50 uM after 72 hrs by propidium iodide staining-based flow cytometric analysis (reference value: 13.07 +/- 0.25%); type: functional
[18] = Binding affinity to salmon sperm DNA assessed as increase in thermal melting temperature by spectrophotometric analysis; conditions: Salmonidae
[19] = Cytotoxicity against human HL60 cells assessed as cell viability reduction incubated for 72 hrs by alamar blue assay; type: functional, cell-based; conditions: HL-60, 72 h
How it was run: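 HL-60 cells in log phase, 40,000 per well, were treated in triplicate with compound at 10–100 µM (final, 1:100 from ddH2O stocks) or 1% ddH2O vehicle for 72 h at 37 °C. AlamarBlue was then added for 4.5 h in the dark and fluorescence read at ex 544/em 590 nm. Viability is blank-subtracted and expressed as % of vehicle. IC50 comes from a sigmoidal fit; ≥3 independent experiments.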

[20] = Cytotoxicity against human Kelly cells assessed as cell viability reduction incubated for 72 hrs by alamar blue assay; type: functional, cell-based
How it was run: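 Kelly cells, 6000 per well, were allowed to attach for 24 h, then treated in triplicate at 0.1–100 µM final or with ddH2O vehicle for 72 h at 37 °C. AlamarBlue was added for 4.5 h in the dark and fluorescence read at ex 544/em 590 nm. Blank-subtracted % of vehicle; IC50 from a sigmoidal dose-response fit; ≥3 independent experiments.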

[21] = Cell cycle arrest in human Kelly cells assessed as accumulation at pre-G1 phase at 25 uM after 24 hrs by propidium iodide staining-based flow cytometric analysis (reference value: 6.12 +/- 0.95%); type: functional
[22] = Cell cycle arrest in human Kelly cells assessed as accumulation at pre-G1 phase at 25 uM after 48 hrs by propidium iodide staining-based flow cytometric analysis (reference value: 5.88 +/- 1.13%); type: functional
[23] = Cell cycle arrest in human Kelly cells assessed as accumulation at pre-G1 phase at 25 uM after 72 hrs by propidium iodide staining-based flow cytometric analysis (reference value: 10.21 +/- 2.85%); type: functional
[24] = Cell cycle arrest in human Kelly cells assessed as accumulation at G0/G1 phase at 25 uM after 24 hrs by propidium iodide staining-based flow cytometric analysis (reference value: 52.37 +/- 1.44%); type: functional
[25] = Cell cycle arrest in human Kelly cells assessed as accumulation at G0/G1 phase at 25 uM after 48 hrs by propidium iodide staining-based flow cytometric analysis (reference value: 52.54 +/- 2.32%); type: functional
[26] = Cell cycle arrest in human Kelly cells assessed as accumulation at G0/G1 phase at 25 uM after 72 hrs by propidium iodide staining-based flow cytometric analysis (reference value: 46.82 +/- 1.46%); type: functional
[27] = Cell cycle arrest in human Kelly cells assessed as accumulation at S phase at 25 uM after 24 hrs by propidium iodide staining-based flow cytometric analysis (reference value: 18.67 +/- 1.9%); type: functional
[28] = Cell cycle arrest in human Kelly cells assessed as accumulation at S phase at 25 uM after 48 hrs by propidium iodide staining-based flow cytometric analysis (reference value: 19.05 +/- 2.11%); type: functional
[29] = Cell cycle arrest in human Kelly cells assessed as accumulation at S phase at 25 uM after 72 hrs by propidium iodide staining-based flow cytometric analysis (reference value: 16.29 +/- 0.81%); type: functional
[30] = Cell cycle arrest in human Kelly cells assessed as accumulation at G2/M phase at 25 uM after 24 hrs by propidium iodide staining-based flow cytometric analysis (reference value: 13.12 +/- 0.93%); type: functional
[31] = Cell cycle arrest in human Kelly cells assessed as accumulation at G2/M phase at 25 uM after 48 hrs by propidium iodide staining-based flow cytometric analysis (reference value: 13.68 +/- 0.74%); type: functional
[32] = Cell cycle arrest in human Kelly cells assessed as accumulation at G2/M phase at 25 uM after 72 hrs by propidium iodide staining-based flow cytometric analysis (reference value: 13.84 +/- 0.76%); type: functional
[33] = Cell cycle arrest in human Kelly cells assessed as accumulation at polyploid Gn phase at 25 uM after 24 hrs by propidium iodide staining-based flow cytometric analysis (reference value: 9.85 +/- 1.54%); type: functional
[34] = Dissociation constant, pKa of the compound; type: physicochemical
[35] = tested on: N=C(N)Oc1ccc(Sc2ccc(O)cc2)cc1; experiment: Inhibition of bovine brain tubulin polymerization assessed as rate of tubulin polymerization at 1 mM mesured at 30 s intervals for 60 mins by spectrophotometric analysis (reference value: 3.647 mOD/min); conditions: Bos taurus

`N=C(N)Oc1ccc(Oc2ccc(O)cc2)cc1` showed an Activity [1] of 6.91%, an Activity [2] of 4.09% and an Activity [3] of 24.3%. It also gave an Activity [4] of 50.7%, an Activity [5] of 49.5% and an Activity [6] of 42.1%. The Activity [7] was 25.2%, the Activity [8] was 29% and the Activity [9] was 16%. It also gave an Activity [10] of 11.7%, an Activity [11] of 17.3% and an Activity [12] of 8.23%. It also gave an Activity [13] of 3.5%, an Activity [14] of 2.44% and an Activity [15] of 7.77%. The Activity [16] was 4.19%, the Activity [17] was 2.69% and the ΔTm [18] was 4 °C. The IC50 [19] was 36.9 µM, the IC50 [20] was 17.3 µM and the Activity [21] was 20.4%. It also gave an Activity [22] of 38%, an Activity [23] of 48.4% and an Activity [24] of 31.2%. For the same compound, the Activity [25] was 22.2%, the Activity [26] was 26.2% and the Activity [27] was 25.6%. The Activity [28] was 27.5%, the Activity [29] was 16.4% and the Activity [30] was 11.3%. For the same compound, the Activity [31] was 7.65%, the Activity [32] was 5.04% and the Activity [33] was 13.5%.
Work on `N=C(N)Oc1ccccc1` yielded a pKa [34] of 8.29.
Work on `N=C(N)Nc1ccccc1` [PHENYLGUANIDINE] yielded a pKa [34] of 10.9.
With `N=C(N)Oc1ccc(Cc2ccc(OC(=N)N)cc2)cc1` the ΔTm [18] was 4 °C and the IC50 [19] was > 100 µM.
In the case of “Tubulin (Bos taurus) (from UniProt Q6B856+Q862L2+Q862F3)”, the Vmax [35] is reported as 2.63 mOD/minute.
